Test results reported in ChEMBL document CHEMBL1126114, “A novel orally active inhibitor of IL-1 generation: synthesis and structure-activity relationships of 3-(4-hydroxy-1-naphthalenyl)-2-propenoic acid derivatives” (J Med Chem, 1992).
Values joined by “and” are separate entries in the source; they are usually repeats but may differ in a detail not shown here. Equal values may be shown once.

Legend:
Assay type in all cases: functional
[1] = species on record: Rattus norvegicus; test: In vitro inhibitory activity against IL-1 generation by using rat exudated macrophages
In short: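 Fisher rat peritoneal exudate cells collected 4 days after i.p. 2.5% glycogen. Cells adhered 1.5 h at 37 °C in 1% normal rat serum. Adherent macrophages stimulated with LPS 1 ng/mL for 4 h ± compound. Intracellular IL-1 read by LAF assay against a recombinant human IL-1α curve. IC50 by least squares; mean of duplicates.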

[2] = system: Rattus norvegicus; test: Compound was evaluated in vivo for the percent inhibition of IL-1 generation in rat CMC-LPS air pouch model at 50 mg/Kg concentration (oral administration)
In short: (§1)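 Rat CMC-LPS air pouch: air s.c., 2% CMC-Na 24 h later, LPS 5 ng 24 h after that. Compound given orally in 0.5% methyl cellulose 2 h before LPS. Exudate collected at 4 h; IL-1 (extra- plus intracellular) read by LAF assay against a recombinant human IL-1α curve.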

[3] = species on record: Homo sapiens; test: In vitro inhibitory activity against IL-1 generation by using human monocyte
In short: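 Healthy-donor peripheral mononuclear cells, adhered 1.5 h in RPMI 1640 with 10% heat-inactivated autologous serum. Adherent monocytes then stimulated with LPS 1 μg/mL for 16–18 h in 1% autologous serum with 0.1% ethanol, ± drug. Extra- plus intracellular IL-1 read by LAF assay against a recombinant human IL-1β curve. IC50 by least squares; mean of ≥2 experiments.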

[4] = system: Rattus norvegicus; test: In vivo percent inhibition of IL-1 generation in rat CMC-LPS air pouch model at 100 uM concentration (local administration)
In short: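 Rat air pouch: 10 mL air s.c. into the dorsum, 2% CMC-Na in saline 24 h later, then LPS 5 ng 24 h after CMC. Compound given locally in 5% EtOH-RPMI with 30% autologous serum, 100 μM final in exudate, at 30 min before and just before LPS. Exudate IL-1 (extra- plus intracellular) read by LAF at 4 h. n=5; % inhibition ± SEM.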

[5] = system: Rattus norvegicus; test: Compound was evaluated in vivo for the percent inhibition of IL-1 generation in rat CMC-LPS air pouch model at 200 mg/Kg concentration (oral administration); in short: as §1

SMILES	IC50 [1]	IC50 [3]	inhibition in vivo at 50 mg/kg [2]	Inhibition [4]	inhibition in vivo at 200 mg/kg [5]
CCCCCOc1cc(/C=C/C(=O)O)c2cccc(CC)c2c1O	2500 nM	5300 nM		33%	
CCCc1cccc2c(/C=C/C(=O)O)cc(OC)c(O)c12	< 1000 nM	2300 nM	< 25%	91%	32%
CC/C(=C/c1cc(OC)c(O)c2c(CC)cccc12)C(=O)O	2100 nM		43%	90% and 71%	
CCc1cccc2c(/C=C(/C(=O)O)c3ccccc3)cc(OC)c(O)c12	2500 nM			42%	< 25%
CCc1ccc2c(O)c(OC)cc(/C=C/C(=O)O)c2c1	4000 nM	3900 nM		<25%	
CCc1cccc2c(/C=C(\Cc3ccccc3)C(=O)O)cc(OC)c(O)c12	2300 nM			79%	< 25%
CCc1cccc2c(/C=C(\C)C(=O)O)cc(OC)c(O)c12				85%	36%
COc1cc(/C=C/C(=O)O)c2cccc(C)c2c1O	< 1000 nM	2500 nM		<25%	
COc1cc(/C=C/C(=O)O)c2cccc(C(C)C)c2c1O	1000 nM	1400 nM		73%	< 25%
CCCc1cccc2c(/C=C(/C)C(=O)O)cc(OC)c(O)c12			33%	87% and 86%	
CCCc1cccc2c(/C=C(/Cc3ccccc3)C(=O)O)cc(OC)c(O)c12	1600 nM			91%	51%
CCc1cccc2c(/C=C/C(=O)O)cc(OCCOC)c(O)c12	3500 nM	> 10000 nM		34%	
CCCc1cccc2c(/C=C(\C)C(=O)O)cc(OC)c(O)c12			< 25%	91%	67%
CCc1cccc2c(/C=C(\Cc3cccs3)C(=O)O)cc(OC)c(O)c12	6500 nM			44%	
CCc1cccc2c(/C=C(/Cc3ccccc3)C(=O)O)cc(OC)c(O)c12	2100 nM		< 25%		
CCCc1cccc2c(/C=C(\CC)C(=O)O)cc(OC)c(O)c12	< 1000 nM	3700 nM		91%	62%
CCCC/C(=C\C(=O)O)c1cc(OC)c(O)c2c(CC)cccc12	> 10000 nM	5800 nM		52%	
CCc1cccc2c(/C(C)=C\C(=O)O)cc(OC)c(O)c12	> 10000 nM			<25%	
CCc1cccc2c(/C(C)=C/C(=O)O)cc(OC)c(O)c12	> 10000 nM			<25%	
CCc1cccc2c(/C=C/C(=O)O)cc(OC)c(O)c12	1500 nM	2400 nM		88%	< 25%

Now from value to molecule, other results behind:

IC50 [1]	IC50 [3]	SMILES	inhibition in vivo at 50 mg/kg [2]	Inhibition [4]	inhibition in vivo at 200 mg/kg [5]
1400 nM	2100 nM	COc1cc(/C=C(/C)C(=O)O)c2cccc(C(C)C)c2c1O	29%	87% and 79%	
1400 nM		CC/C(=C\c1cc(OC)c(O)c2c(CC)cccc12)C(=O)O		72%	41%
1000 nM	< 1000 nM	COc1cc(/C=C(\C)C(=O)O)c2cccc(C(C)C)c2c1O		70%	< 25%
1400 nM		CCOc1cc(/C=C/C(=O)O)c2cccc(CC)c2c1O		75%	
4100 nM	4000 nM	CCc1ccc2c(/C=C/C(=O)O)cc(OC)c(O)c2c1		<25%	
	> 10000 nM	CCc1c(OC)c(O)c2c(CC)cccc2c1/C=C/C(=O)O		<25%	
1400 nM	1900 nM	COc1cc(/C=C/C(=O)O)c2ccccc2c1O		<25%	
< 1000 nM	< 1000 nM	CCCc1cccc2c(/C=C(/CC)C(=O)O)cc(OC)c(O)c12	47%	90% and 78%	
> 10000 nM	> 10000 nM	CCc1c(OC)c(O)c2ccccc2c1/C=C/C(=O)O		<25%	
1900 nM	6700 nM	CCc1cccc2c(/C=C/C(=O)O)cc(OCc3ccccc3)c(O)c12		39%	
6300 nM		COCCCc1cccc2c(/C=C/C(=O)O)cc(OC)c(O)c12		<25%	
5500 nM	1800 nM	CCc1cccc2c(O)c(OC)cc(/C=C/C(=O)O)c12		26%	
